Source: ChEMBL document CHEMBL4513216, “Probing the Open Global Health Chemical Diversity Library for Multistage-Active Starting Points for Next-Generation Antimalarials” (ACS Infect Dis, 2020)

Assay: Toxicity liver stage against HepG2, at 10uM
Format: cell-based
Design: test concentration 10 uM, cell line HepG2-A16-CD81EGFP
Settings: human, HepG2-A16-CD81EGFP cells; read-out: INHIBITION
Procedure, shortened: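 Uninfected HepG2-A16-CD81EGFP cells, 3 × 10^3 per well, 1536-well, plated on prespotted compound at 10 μM final, parasite-free screening media added to match infected plates; puromycin 10 μM positive, DMSO 0.5% negative; run in parallel with 48 h PbLuc assay at 37 °C, 5% CO2; viability by CellTiter-Glo luminescence, normalized to controls.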

COc1ccc(C2=CCN(C(=O)C3CCN(C)C(=O)C3)CC2)cc1 (stereo unspecified)
cytotoxicity at 10 µM: -9.09%

O=C(C1CCC1)N1CCc2onc(Cn3cccn3)c2C1
cytotoxicity at 10 µM: -1.13%

O=C(c1cscn1)N1CC[C@@H]2[C@@H]1CCN2C1CCOCC1
cytotoxicity at 10 µM: 2.11%

O=C1C(NCc2nnc3n2CCCC3)CCN1c1ccccc1 (stereo unspecified)
cytotoxicity at 10 µM: -11.2%

Cc1cc(C)n(CC2CCCCN2C(=O)c2ccc3[nH]nnc3c2)n1 (stereo unspecified)
cytotoxicity at 10 µM: 2.52%

COc1cccc(-c2cnc(CNC(C)(C)c3nc(C)cs3)o2)c1
cytotoxicity at 10 µM: 11.4%

CN(C)CCOc1cccc(CN2CCCC3(C2)CN(C)C(=O)O3)c1 (stereo unspecified)
cytotoxicity at 10 µM: -5.82%

CCC(=O)Nc1cccc(C(=O)NCCC2=CSC3=NCCCN23)c1
cytotoxicity at 10 µM: 1.93%

Cc1nc(N2CCCCC2)ncc1-c1cc(O)nc(N2CCCCC2)n1
cytotoxicity at 10 µM: 11.8%

O=C(CCc1cscn1)N1CCC(C(=O)O)(c2ccccc2)CC1
cytotoxicity at 10 µM: -5.36%

CCNC(=O)NC(=O)CNc1cc(C#N)ccc1OCC
cytotoxicity at 10 µM: -19.7%

CCOCC(O)CN1CCN(C(=O)Cc2ccc3c(c2)CCO3)CC1 (stereo unspecified)
cytotoxicity at 10 µM: -18.5%

CCOc1ccccc1C(CC(=O)N(C)C)NC(C)=O (stereo unspecified)
cytotoxicity at 10 µM: -4.67%

COCCOc1cc(C)ccc1NC(=O)N(C)Cc1cnn(C)c1
cytotoxicity at 10 µM: -9.5%

COc1cccc(C(=O)N2CCc3ncnc(C)c3CC2)c1
cytotoxicity at 10 µM: -12.6%

NC(=O)c1cccc2nc([C@H]3CCN(Cc4ccccn4)C3)[nH]c12
cytotoxicity at 10 µM: 4.32%

CCS(=O)(=O)CCNC(=O)NCc1ccccc1-n1cccn1
cytotoxicity at 10 µM: 4.87%

CC(O)(CNc1ccc(Cl)c(C#N)n1)c1ccccc1 (stereo unspecified)
cytotoxicity at 10 µM: -9.06%

Cc1nc(CN2CCCC2c2noc(C3CC3)n2)oc1C (stereo unspecified)
cytotoxicity at 10 µM: -8.13%

CN1Cc2nc[nH]c2C[C@H]1C(=O)NC1CCCCC1
cytotoxicity at 10 µM: 0.0515%

CCC1CN(Cc2c(O)ccc3oc4c(c23)CCCC4)CCO1 (stereo unspecified)
cytotoxicity at 10 µM: 2.03%

COCCn1c2c(ccc1=O)CCN(Cc1ccoc1)CC2
cytotoxicity at 10 µM: -134%

CCOCC1CN(Cc2cnn(C)c2)Cc2nn(CC3CC3)cc21 (stereo unspecified)
cytotoxicity at 10 µM: -75.9%

CCN1CC2(CCN(CC3CCCO3)CC2)OC1=O (stereo unspecified)
cytotoxicity at 10 µM: -4.78%

CC(C(=O)N1CCCN(Cc2cscn2)CC1)N1CCOCC1 (stereo unspecified)
cytotoxicity at 10 µM: -11.4%

CCOc1ccc(N2CCCN=C2NC(=O)c2cccc(C)c2)cc1
cytotoxicity at 10 µM: 1.61%

O=C(NCCC(=O)N1CCCC1)c1nn(-c2ccccc2F)cc1O
cytotoxicity at 10 µM: -13.9%

COc1ccc(CN2CCC3(CCCNC3)C2)cc1Cn1cccn1 (stereo unspecified)
cytotoxicity at 10 µM: -10.1%

O=C(NC1CCc2cc(Cl)ccc21)C1CCN(C(=O)C2CC2)CC1 (stereo unspecified)
cytotoxicity at 10 µM: -1.43%

CSc1cccc(NC(=O)N2CCCC(CNC(=O)c3ccco3)C2)c1 (stereo unspecified)
cytotoxicity at 10 µM: -2.4%

Cn1ccnc1CNC1CCCN(Cc2noc(C3CC3)n2)C1 (stereo unspecified)
cytotoxicity at 10 µM: -11.1%

COCC(=O)N1CCCCC1c1nc(N(C)C)ncc1-c1cc(C)no1 (stereo unspecified)
cytotoxicity at 10 µM: 5.93%

O=C(NCCc1nccs1)[C@H](c1ccccc1)n1cnnn1
cytotoxicity at 10 µM: -0.607%

COC(C)c1noc(CN(C)c2ncccn2)n1 (stereo unspecified)
cytotoxicity at 10 µM: 7.33%

NC(=O)N1CCCC(C(=O)N2CCc3c(nc(CC4CC4)[nH]c3=O)C2)C1 (stereo unspecified)
cytotoxicity at 10 µM: -13.8%

Cc1ccc(C2CSCCN2C(=O)c2ccoc2C)o1 (stereo unspecified)
cytotoxicity at 10 µM: 13.8%

COc1ccc(OCCN(C)C(=O)c2ccc(OC)cc2O)cc1
cytotoxicity at 10 µM: -143%

CC(=O)N1CCCC1c1cc(N2CCN(CC(C)(C)C)CC2)cc(C)n1 (stereo unspecified)
cytotoxicity at 10 µM: -6.41%

CC(O)CN1CCC(CNCc2cccc(OC(C)C)c2)CC1 (stereo unspecified)
cytotoxicity at 10 µM: -8.16%

Oc1nnc(-c2ccccc2)c2sc(N3CCCCC3)nc12
cytotoxicity at 10 µM: -1.81%

O=C(c1cccnc1)N1CC[C@H](OCC2CC2)[C@@H]1Cc1cccnc1
cytotoxicity at 10 µM: -0.53%

Cc1cc(C(=O)NCCN2CCCC(C)C2)nn1C (stereo unspecified)
cytotoxicity at 10 µM: -2.79%

Cc1ccc(NC2CCN(C(=O)c3cc[nH]n3)CC2)nn1
cytotoxicity at 10 µM: -15.2%

CCCc1cc(CNC2CCN(c3nc(C)cc(C)n3)CC2)on1
cytotoxicity at 10 µM: 7.51%

O=C(c1ccco1)N1CCO[C@@H]2CN(c3ccccn3)CC[C@@H]2C1
cytotoxicity at 10 µM: 9.43%

O=C(NCC1CCOC1)N1CCN(c2ncccn2)CC1 (stereo unspecified)
cytotoxicity at 10 µM: -39.8%

Cn1c(C2CC2)nc2c1CCN(CCOc1ccccc1C#N)C2
cytotoxicity at 10 µM: -29.8%

COCc1cc(N(CC(F)F)C2CC2)n2ncnc2n1
cytotoxicity at 10 µM: -3.94%

Brc1cnc(NCCCOCC2CCOCC2)nc1
cytotoxicity at 10 µM: 16.8%

O=C(Nc1cnccn1)[C@H]1CC[C@@H]2[C@@H](CCN2Cc2ccccn2)O1
cytotoxicity at 10 µM: -139%

CC(C)(C)CC(=O)N1CC[C@H]2NC(=O)N(Cc3ccccc3)C(=O)[C@H]21
cytotoxicity at 10 µM: -0.171%

O=C(C1CCOC1)N1CCC2(CC1)CN(c1ncccn1)CCO2 (stereo unspecified)
cytotoxicity at 10 µM: -73.2%

Cc1cc(C2CCCN2Cc2ccc(C(=O)Nc3nccs3)cc2)on1 (stereo unspecified)
cytotoxicity at 10 µM: -6.03%

CCc1ccc(CN(C)C(=O)C(c2ccccc2F)N(C)C)nc1 (stereo unspecified)
cytotoxicity at 10 µM: 4.03%

CSc1nccc(N2C[C@H]3CC[C@@H](C2)N(CC2CCC2)C3=O)n1
cytotoxicity at 10 µM: 1.88%

CCNC(=O)NC(C)(C)C(=O)NCc1cccc(N2CC=CC2)c1
cytotoxicity at 10 µM: 7.35%

CC(C)c1nccn1C1CCCN(C(=O)c2cn3cccnc3n2)C1 (stereo unspecified)
cytotoxicity at 10 µM: -3.63%

CNC(=O)CN(C)C1CCN(c2ccc(Cl)cc2)CC1
cytotoxicity at 10 µM: -1.15%

O=C(Cc1ccon1)N1CCc2cc(Br)sc2C1
cytotoxicity at 10 µM: 1.69%

CN1CCN(Cc2cscn2)CC(C(=O)N(C)C)C1 (stereo unspecified)
cytotoxicity at 10 µM: -5.61%

C[C@]1(O)CN(CCC(N)=O)CC[C@@H]1Oc1cccc(F)c1
cytotoxicity at 10 µM: -0.224%

CCN(CC)c1ncc(S(=O)(=O)c2cccc(C)c2)c(N)n1
cytotoxicity at 10 µM: -0.707%

O=C(c1cc(Cl)ccc1OC1CCN(C2CCCC2)CC1)N1CC(O)C1
cytotoxicity at 10 µM: -16.2%

CNC(=O)[C@H]1C[C@@H]2CCN(Cc3nccs3)C[C@H]2O1
cytotoxicity at 10 µM: -75.9%

CCn1nc2c(cc1=O)CN(Cc1nc(C)c(C)o1)CC2
cytotoxicity at 10 µM: -3.59%

CN(Cc1ccccc1CN1CCCC1)C(=O)c1c[nH]c(=O)[nH]1
cytotoxicity at 10 µM: -3.99%

CC(NC(=O)CCOc1cccc(F)c1)c1nnc2n1CCC2 (stereo unspecified)
cytotoxicity at 10 µM: -14.1%

Cn1nc(C2CCCNC2)c2c(C(=O)NC3CC3)cc(C3CC3)nc21 (stereo unspecified)
cytotoxicity at 10 µM: 14.5%

O=C(c1ccoc1)N1C[C@@H]2CN(c3ncccn3)C[C@@H]2C1
cytotoxicity at 10 µM: -5.3%

O=C(NC1CC1)C1[C@H]2CN(Cc3ccc(-c4cc[nH]n4)s3)C[C@@H]12 (stereo partly specified)
cytotoxicity at 10 µM: 6.27%

CC(NC(=O)CN1C=Nc2ccccc2S1(=O)=O)C1CC1 (stereo unspecified)
cytotoxicity at 10 µM: 4.53%

CC(C)NC(=O)N1CCN(CCn2cccn2)c2ncccc2C1
cytotoxicity at 10 µM: -100%

CCc1nc(C2CCCN2Cc2ccno2)no1 (stereo unspecified)
cytotoxicity at 10 µM: 2.52%

CC(C)N[C@@H]1CC[C@@H]1NC(=O)c1ccccc1OC(F)(F)C(F)F
cytotoxicity at 10 µM: 1.77%

CCn1cc(CN(C)Cc2cnn(-c3ccc(F)cc3)c2)cn1
cytotoxicity at 10 µM: -5.44%

O=S(=O)(CC1CCCCO1)Nc1c(F)cccc1-n1cccn1 (stereo unspecified)
cytotoxicity at 10 µM: 3.44%

CC(C)C(NC(=O)N1CCN(c2ccc(Cl)cc2)CC1)C(=O)NC1CC1 (stereo unspecified)
cytotoxicity at 10 µM: 23.6%

COc1ccccc1C(=O)N(Cc1nc(C)cs1)CC1CCCO1 (stereo unspecified)
cytotoxicity at 10 µM: 0.136%

Cc1ccc(CN(C)C(=O)CNC(C)(C)c2noc(C(C)(C)C)n2)o1
cytotoxicity at 10 µM: 2.43%

O=C(Nc1ccc(I)cc1C(=O)NCCN1CCOCC1)c1cccs1
cytotoxicity at 10 µM: -5.09%

Cc1cnn(CC2CN(CCS(C)(=O)=O)CCO2)c1 (stereo unspecified)
cytotoxicity at 10 µM: -2.25%
